Results on 9 compounds are retold here after ChEMBL document CHEMBL4814031, “In pursuit of a selective hepatocellular carcinoma therapeutic agent: Novel thalidomide derivatives with antiproliferative, antimigratory and STAT3 inhibitory properties” (Eur J Med Chem, 2021).

Molecules are shown by their SMILES. Active and inactive are the calls of the source. The rule behind the calls is not given here. Where only a bound is given, the exact number is not on record here.

Data set [1] relates to BMOL-T. Briefly: Antimigratory activity against mouse BMOL-T cells assessed as inhibition of cell migration at 10 uM incubated for 24 hrs by scratch wound healing assay. Format: functional, cell-based. In outline: (§1)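 Wound healing in BMOL-T cells plated at 20,000/well in supplemented Williams' E medium and grown 24 h. Wounds made with a Woundmaker, then medium replaced with fresh medium holding compound or 0.1% DMSO vehicle. Live-cell imaging every 2 h over 24 h, read as average wound width (µm). n = 3, SEM.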

A short description of data set [2]: Antimigratory activity against mouse BMOL-T cells assessed as inhibition of cell migration at 10 uM incubated for 16 hrs by scratch wound healing assay relative to control. In kind it is functional. The essentials:
as §1

In data set [3] the target is T1, Transcription factor p65 (Mus musculus, UniProt Q04207). The data set can be described thus: Inhibition of NFkB p65 phosphorylation in mouse BMOL-NT cells assessed as change in phosphorylated p65 level at 10 uM incubated for 6 hrs by immunofluorescent assay relative to control. Format: cell-based. Also noted: scale not given: the % may be the effect or the level left. In outline: (§2)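 BMOL cells in supplemented Williams' E medium were treated 6 h with compound or 0.1% DMSO vehicle. Fixed in 4% PFA, permeabilised with 0.1% Triton X-100, blocked, then incubated 18 h with anti-phospho-p65, -Akt or -STAT3, then secondary antibody 1 h and Hoechst. High-content imaging of per-cell intensity and nuclear:whole-cell ratio. Mean of two experiments, SD.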
T1 sequence (Q04207 whole entry): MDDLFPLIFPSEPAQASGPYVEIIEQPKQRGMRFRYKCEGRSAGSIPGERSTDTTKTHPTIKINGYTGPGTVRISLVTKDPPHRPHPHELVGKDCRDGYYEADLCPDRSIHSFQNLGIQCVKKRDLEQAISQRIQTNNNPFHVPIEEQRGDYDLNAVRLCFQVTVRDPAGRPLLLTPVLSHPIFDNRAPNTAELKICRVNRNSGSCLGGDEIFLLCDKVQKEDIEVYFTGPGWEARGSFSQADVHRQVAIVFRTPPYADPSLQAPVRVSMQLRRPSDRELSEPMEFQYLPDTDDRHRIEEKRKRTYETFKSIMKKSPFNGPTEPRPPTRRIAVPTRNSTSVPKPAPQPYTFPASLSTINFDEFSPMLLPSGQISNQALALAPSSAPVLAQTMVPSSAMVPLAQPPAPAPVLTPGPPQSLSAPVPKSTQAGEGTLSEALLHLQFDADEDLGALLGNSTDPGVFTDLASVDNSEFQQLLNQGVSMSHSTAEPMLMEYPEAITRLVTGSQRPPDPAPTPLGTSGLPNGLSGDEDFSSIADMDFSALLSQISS

In data set [4] the target is Transcription factor p65 (Mus musculus) (UniProt Q04207). Briefly: Inhibition of NFkB p65 phosphorylation in mouse BMOL-T cells assessed as change in phosphorylated p65 level at 10 uM incubated for 6 hrs by immunofluorescent assay relative to control. In kind it is cell-based. Also noted: scale not given: the % may be the effect or the level left. In outline: as §2
Transcription factor p65 (Mus musculus), sequence (Q04207 whole entry): as above

Data set [5] is described as follows: Inhibition of Akt phosphorylation in mouse BMOL-NT cells assessed as change in phosphorylated Akt level at 10 uM incubated for 6 hrs by immunofluorescent assay relative to control. Also noted: scale not given: the % may be the effect or the level left. Format: cell-based. The essentials:
as §2

Data set [6] has as its system BMOL-T. Briefly: Inhibition of Akt phosphorylation in mouse BMOL-T cells assessed as change in phosphorylated Akt level at 10 uM incubated for 6 hrs by immunofluorescent assay relative to control. In kind it is cell-based. Details: scale not given: the % may be the effect or the level left. In outline: as §2
The target of data set [7] is T2, Signal transducer and activator of transcription 3 (Mus musculus, UniProt P42227). The data set can be described thus: Inhibition of STAT3 phosphorylation in mouse BMOL-NT cells assessed as change in phosphorylated STAT3 level at 10 uM incubated for 6 hrs by immunofluorescence assay relative to control. In kind it is cell-based. Details: scale not given: the % may be the effect or the level left. In outline: as §2
T2 sequence (P42227 whole entry): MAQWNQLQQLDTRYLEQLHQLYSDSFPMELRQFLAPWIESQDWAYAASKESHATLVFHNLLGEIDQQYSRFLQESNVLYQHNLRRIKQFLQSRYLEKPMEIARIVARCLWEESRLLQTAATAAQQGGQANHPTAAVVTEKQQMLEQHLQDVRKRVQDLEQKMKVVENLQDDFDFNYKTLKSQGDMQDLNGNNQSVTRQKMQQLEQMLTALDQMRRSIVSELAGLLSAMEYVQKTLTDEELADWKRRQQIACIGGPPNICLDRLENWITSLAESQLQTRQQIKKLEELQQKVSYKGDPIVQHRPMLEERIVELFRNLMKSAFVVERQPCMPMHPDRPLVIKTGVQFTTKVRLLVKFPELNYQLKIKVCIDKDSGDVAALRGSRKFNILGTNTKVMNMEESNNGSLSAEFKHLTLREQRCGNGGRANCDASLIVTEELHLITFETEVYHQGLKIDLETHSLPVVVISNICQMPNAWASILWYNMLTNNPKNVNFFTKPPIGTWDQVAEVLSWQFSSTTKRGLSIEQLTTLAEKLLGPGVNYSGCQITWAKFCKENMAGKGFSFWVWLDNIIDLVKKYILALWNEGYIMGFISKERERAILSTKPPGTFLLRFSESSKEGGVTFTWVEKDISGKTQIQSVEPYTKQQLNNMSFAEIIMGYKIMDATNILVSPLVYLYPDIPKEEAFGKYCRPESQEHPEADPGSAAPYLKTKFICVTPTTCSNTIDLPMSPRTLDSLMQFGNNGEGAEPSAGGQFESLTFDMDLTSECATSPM

The target of data set [8] is Signal transducer and activator of transcription 3 (Mus musculus) (UniProt P42227). The data set can be described thus: Inhibition of STAT3 phosphorylation in mouse BMOL-T cells assessed as change in phosphorylated STAT3 level at 10 uM incubated for 6 hrs by immunofluorescence assay relative to control. Also noted: scale not given: the % may be the effect or the level left. Format: cell-based. In outline: as §2
Signal transducer and activator of transcription 3 (Mus musculus), sequence (P42227 whole entry): as above

Data set [9] in a line: Antiproliferative activity against mouse BMOL-T cells assessed as cell growth inhibition at 10 uM measured every 4 hrs for 3 days by IncuCyte zoom live cell analysis relative to control. In kind it is functional. The settings on record: 72 h, time 3 day.
Data set [10] in a line: Selectivity for antiproliferative activity against mouse BMOL-T cells over mouse BMOL-NT cells at 10 uM measured every 4 hrs for 3 days by IncuCyte zoom live cell analysis. Conditions: time 3 day.
Data set [11] in a line: (§3) Antiproliferative activity against mouse BMOL-T cells assessed as minimum concentration required for cell growth inhibition measured every 4 hrs for 3 days by IncuCyte zoom live cell analysis. Format: functional. The settings on record: time 3 day. In outline:
(§4)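 Dose series for BMOL-T proliferation: cells plated at 1000/well, compound added from 2× solutions (final 0.1% DMSO), imaged every 4 h for 3 days. Doubling time from the log-phase linear part of a log confluence vs time curve, expressed as % change over vehicle. n = 3, SEM.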

In data set [12] the test system is BMOL-T. The description is as §3. In kind it is functional. The settings on record: time 3.0 day. The essentials:
as §4

Data set [13] can be described thus: Antiproliferative activity against mouse BMOL-NT cells assessed as cell growth inhibition at >10 uM measured every 4 hrs for 3 days by IncuCyte zoom live cell analysis. In kind it is cell-based. Conditions: 72 h, time 3 day.
A short description of data set [14]: Selectivity for antiproliferative activity against mouse BMOL-T cells over mouse BMOL-NT cells at 26 uM measured every 4 hrs for 3 days by IncuCyte zoom live cell analysis. Conditions: time 3 day.
In data set [15] the target is T1, Transcription factor p65. Briefly: Inhibition of NFkB p65 nuclear translocation in mouse BMOL-NT cells assessed as change in nuclear p65 level at 10 uM incubated for 6 hrs by immunofluorescent assay relative to control. Format: subcellular, Nucleus. Also noted: scale not given: the % may be the effect or the level left. The essentials: as §2
The target in data set [16] is Transcription factor p65 (Mus musculus) (UniProt Q04207). Briefly: Inhibition of NFkB p65 nuclear translocation in mouse BMOL-T cells assessed as change in nuclear p65 level at 10 uM incubated for 6 hrs by immunofluorescent assay relative to control. Format: subcellular. Also noted: scale not given: the % may be the effect or the level left. The settings on record: Nucleus. The essentials: as §2

Data set [17] is described as follows: Inhibition of Akt phosphorylation in mouse BMOL-NT cells assessed as change in nuclear phosphorylated Akt level at 10 uM incubated for 6 hrs by immunofluorescent assay relative to control. Format: subcellular, Nucleus. Also noted: scale not given: the % may be the effect or the level left. In outline: as §2
In data set [18] the test system is BMOL-T. Briefly: Inhibition of Akt phosphorylation in mouse BMOL-T cells assessed as change in nuclear phosphorylated Akt level at 10 uM incubated for 6 hrs by immunofluorescent assay relative to control. Format: subcellular. Details: scale not given: the % may be the effect or the level left. The settings on record: Nucleus. The essentials: as §2
In data set [19] the target is T2, Signal transducer and activator of transcription 3. Briefly: Inhibition of STAT3 phosphorylation in mouse BMOL-NT cells assessed as change in nuclear phosphorylated STAT3 level at 10 uM incubated for 6 hrs by immunofluorescence assay relative to control. In kind it is subcellular, Nucleus. Also noted: scale not given: the % may be the effect or the level left. In outline: as §2

Data set [20] addresses Signal transducer and activator of transcription 3 (Mus musculus) (UniProt P42227). Briefly: Inhibition of STAT3 phosphorylation in mouse BMOL-T cells assessed as change in nuclear phosphorylated STAT3 level at 10 uM incubated for 6 hrs by immunofluorescence assay relative to control. In kind it is subcellular. Details: scale not given: the % may be the effect or the level left. Conditions: Nucleus. The essentials: as §2

In data set [21] the test system is BMOL-T. The data set can be described thus: Effect on STAT3 expression in mouse BMOL-T cells at 10 uM by AlphaLISA assay. In kind it is functional, cell-based. The essentials: (§5)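 AlphaLISA in BMOL-T cells treated at 10 µM with 0.1% DMSO vehicle as control. Read as normalised fluorescence for total STAT3, or as the ratio of total STAT3 to p-STAT3. n ≥ 3, SEM. Significance by ANOVA with Dunnett's test.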

The nature of data set [22]: Antiproliferative activity against mouse BMOL-NT cells assessed as cell growth by measuring doubling time at 10 uM measured every 4 hrs for 3 days by IncuCyte zoom live cell analysis (reference value: 18 to 19 hrs). In kind it is cell-based. The settings on record: 72 h, time 3 day.
Data set [23] is described as follows: Antiproliferative activity against mouse BMOL-T cells assessed as cell growth by measuring doubling time at 10 uM measured every 4 hrs for 3 days by IncuCyte zoom live cell analysis (reference value: 14.3 to 15 hrs). In kind it is functional. Conditions: time 3 day.
Data set [24] in a line: Antiproliferative activity against mouse BMOL-NT cells assessed as change in doubling time at 10 uM measured every 4 hrs for 3 days by IncuCyte zoom live cell analysis relative to control. In kind it is cell-based. Conditions: 72 h, time 3 day.
The nature of data set [25]: Antiproliferative activity against mouse BMOL-T cells assessed as change in doubling time at 10 uM measured every 4 hrs for 3 days by IncuCyte zoom live cell analysis relative to control. Format: functional. The settings on record: time 3 day.
Data set [26] can be described thus: Antiproliferative activity against mouse BMOL-NT cells assessed as cell growth inhibition at 14 to 26 uM measured every 4 hrs for 3 days by IncuCyte zoom live cell analysis. Format: cell-based. The settings on record: 72 h, dose 14-26 µM, time 3 day.
The target of data set [27] is Signal transducer and activator of transcription 3 (Mus musculus) (UniProt P42227). The data set can be described thus: Inhibition of STAT3 phosphorylation in mouse BMOL-T cells at 10 uM by AlphaLISA assay. In kind it is cell-based. In outline: as §5

In the case of `CC(C)(C)c1ccc(Nc2cccc3c2C(=O)N(C2CCC(=O)NC2=O)C3=O)cc1` (stereo not given), the result with BMOL-T [1] was Active. The inhibition (usually the relative decrease from the control value, in per cent) at 10 µM in data set [2] came out at 94%; in data set [9], 31%. Besides, the Activity at Transcription factor p65 [3] was -1%; in data set [4], -7%; in [5], 4%; with BMOL-T [6] it was 4%; in data set [7] it was -4%; in [8], -7%. Besides, the Activity entry in the data set with BMOL-T [12] was “Dose-Dependent Effect”; in data set [13], “Toxic”; at Transcription factor p65 [15] it was -11%; in data set [16], -9%; in data set [17], -10%; in the data set with BMOL-T [18] it was 4%. Also, the Activity in [19] was -13%; in data set [20], -10%. For the same compound, the Selectivity ratio in data set [10] worked out at 23; in data set [14], 3. For the same compound, the MAC in data set [11] was determined as 4 µM. Moreover, in the data set on BMOL-T [21], the result was inactive.
Regarding `CC(C)c1ccc(S(=O)(=O)c2cccc3c2C(=O)N(C2CCC(=O)NC2=O)C3=O)cc1` (stereo not given), the results for the Time in data set [22] and in data set [23] were 17.4 h and 14.9 h, respectively. For the same compound, the Activity in data set [24] and in data set [25] was 3% in each case.
In the case of `CNC(=O)c1cc(Oc2ccc(NC(=O)Nc3ccc(Cl)c(C(F)(F)F)c3)cc2)ccn1` [SORAFENIB], the Time is 50 h in data set [22] and 71 h in [23]. In addition, the values for the Activity in data set [24] and in data set [25] were 181% and 382%, respectively. For the same compound, in data set [10], the Selectivity ratio is reported as 2.1.
For `CC(C)(C)c1ccc(Sc2cccc3c2C(=O)N(C2CCC(=O)NC2=O)C3=O)cc1` (stereo not given), the outcome with BMOL-T [1] was Active. Besides, the inhibition at 10 µM in data set [2] was determined as 80%; in data set [9], 36%. Moreover, the Activity on Transcription factor p65 [3] is 0%; in data set [4], -13%; in [5], 0%; in the data set with BMOL-T [6] it was -3%; in [7], -5%; in data set [8] it was -22%. The Activity result in the data set on BMOL-T [12] is “Dose-Dependent Effect”; in [13] it was “Toxic”; in data set [26] it was “Toxic”; at Transcription factor p65 [15], 11%; in [16] it was -23%; in [17], -25%. Further, the Activity was -19% with BMOL-T [18], -8% in [19] and -16% in data set [20]. In addition, the Selectivity ratio in [10] and in data set [14] was 9 throughout. Besides, the MAC in [11] is less than 6 µM. Moreover, the result in the data set with BMOL-T [21] was inactive.
For the compound `O=C1CCC(N2C(=O)c3cccc(Cc4ccccc4)c3C2=O)C(=O)N1` (stereo not given), the Time in data set [22] came out at 17.7 h; in [23] it was 13.8 h. Further, in data set [24], the Activity was 2%.
Turning to `CC(C)c1ccc(Sc2cccc3c2C(=O)N(C2CCC(=O)NC2=O)C3=O)cc1` (stereo not given), the results for the Time in [22] and in data set [23] were 17.2 h and 16.2 h, respectively. For the same compound, the Activity in [24] was 3%; in data set [25], 19%.
With `Nc1cccc2c1CN(C1CCC(=O)NC1=O)C2=O` (stereo not given) [LENALIDOMIDE], the Time in data set [22] is 18 h; in data set [23], 15 h. Further, the inhibition at 10 µM in data set [2] came to 20%. Further, the Activity on Transcription factor p65 [3] was 13%; in [4] it was -5%; in data set [5], 0%; in the data set on BMOL-T [6], -9%; in [7], 2%; in data set [8], -4%. Besides, the Activity was -9% on Transcription factor p65 [15]; 7% in data set [16]; -6% in [17]; -16% in the data set with BMOL-T [18]; -3% in data set [19]; 3% in [20]. The result in the data set with BMOL-T [21] was inactive.
On to `O=C1CCC(N2C(=O)c3cccc(Sc4ccccc4)c3C2=O)C(=O)N1` (stereo not given), for which the Time in data set [22] was determined as 16.8 h; in data set [23], 13.8 h. Further, the results for the Activity in [24] and in data set [25] were 1% and 2%, respectively.
On to `CN1C(=O)CCC(N2C(=O)c3cccc(Sc4ccc(C(C)(C)C)cc4)c3C2=O)C1=O` (stereo not given), for which the values for the Time in [22] and in data set [23] were 24 h and 16.3 h, respectively. Besides, the inhibition entry in data set [27] was “inactive”. Further, the Activity is recorded as 26% in data set [24] and 14% in data set [25]. Besides, in the data set with BMOL-T [21], the outcome was inactive.
